# Bioassay records (PubChem)
# Dynein transport = blocks dynein driven cargo transport along microtubules | 3617.4 mouse cells, GR-EGFP nuclear translocation imaging; test concentration mostly 20 µM; stimulated with dexamethasone, 1 µM; hits give low values | z-score, hits read low | 220,000 tested, 0.47% active | AID 1381;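 active = plate z-score of nuclear minus cytoplasmic receptor signal below a set negative limit, without overly bright fluorescence or cell loss, cut at about -3.5 in these data, passing the limit was not always enough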;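 also: z-score of nuclear minus cytoplasmic ring GR-EGFP intensity difference per well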
#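 medium = tetracycline-free induction medium containing charcoal-stripped FBS | probe or stimulus = dexamethasone, 1.0 µM final | timing = 48 h induction, then 1 h compound, then 30 min agonist, 37 °C | detection = automated 10x imaging of fixed Hoechst-stained cells | read-out basis = nuclear versus cytoplasmic GR-EGFP signal, averaged per well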
# L major viab = Leishmania major promastigote growth inhibition; Leishmania major promastigotes, resazurin fluorescence viability; inhibition, % at 10 µM; 200,000 tested, 9% active; AID 1063; in the data active = inhibition above about 50%;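 also: promastigotes grown with compound for 44 hours at 28 °C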
# UPR XBP1 act = activators of adaptive arm of unfolded protein response (XBP1); activation, % at 20 µM; CHO-XBP1 luciferase reporter, IRE1-XBP1 UPR activation, luminescence; percent of tunicamycin response, DMSO as zero; 330,000 tested, 0.33% active;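 active = versus positive control, 20 µM dose yields 30% or more activation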;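 also: 100% = tunicamycin at 10 µg/mL and 0% = DMSO only wells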
#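 Material: CHO cell line with stable XBP1 luciferase reporter; buffer or medium: F12 medium containing 10% fetal bovine serum; compound: single point, 20 µM final compound, 1% DMSO; incubation: 6 h treatment, 37 °C; measured by: glow luminescence from Steady-Glo reagent; evaluation: activation, % of tunicamycin; control set: tunicamycin high, DMSO low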
# CHOP inhibitor = CHOP inhibition in unfolded protein response; CHO-K1 CHOP-promoter luciferase, tunicamycin-induced, 15-18 h; AID 2732; inhibition, % at 10 µM; 220,000 tested, 3.8% active;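 active = compounds that reduced the stress-induced luciferase reporter signal by more than about 70% of percent inhibition, limit read from the data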;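 also: 0% = tunicamycin plus vehicle and 100% = wells without tunicamycin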
# UPR CHOP act = activators of apoptotic arm of unfolded protein response (CHOP). AID 449763. 330,000 tested, 0.34% active. activation, % at 10 µM. CHO-CHOP luciferase reporter, UPR activation, luminescence; percent of tunicamycin response over DMSO baseline;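 active = at 10 µM dose, activation of 40% or more, normalized to positive control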;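 also: 100% = tunicamycin at 10 µg/mL and 0% = DMSO alone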
#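 Assay system: CHO cells with stable CHOP pathway luciferase reporter; Buffer or medium: F12 plus 10% serum; Times: 16-18 h cell attachment, then 6 h compound exposure, 37 °C; Signal: luciferase luminescence; Read-out basis: percent activation relative to tunicamycin control; Control set: tunicamycin high control, DMSO low control.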
# T cruzi inh = blocks replication of Trypanosoma cruzi; T. cruzi beta-gal in NIH3T3, luminescence, 90 h; AID 1885; inhibition, % (test concentration not listed); 300,000 tested, 1.4% active;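 active = mean inhibition across valid replicates above about 55%, limit read from the data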;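 also: signal also drops with host cell toxicity which is not excluded here; 0% = plate median of DMSO wells and 100% = zero luminescence signal; higher percent means less beta-gal luminescence so fewer parasites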
#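 assay system = mouse NIH/3T3 fibroblasts infected with β-gal-expressing T. cruzi Tulahuen C4 | input = 5,000 NIH/3T3 host cells per well | buffer or medium = DMEM plus 2% FBS | timing = 3 h host attachment, then at least 90 h co-culture | measured by = GalScreen luminescence, 60 min | evaluation = luminescence reflecting intracellular parasite burden, expressed as percent inhibition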
# An asterisk follows results filed as active; x = no result given. The full list was thinned out, with hits kept by preference.
SMILES,Dynein transport,L major viab,UPR XBP1 act,CHOP inhibitor,UPR CHOP act,T cruzi inh
OC[C@H]1O[C@@H](n2cnc3c(NCCc4ccccc4)ncnc32)C(O)[C@H]1O (stereo partly drawn),x,x,x,-2,x,x
CC(=O)Nc1cccc(-c2csc(Nc3cc(C)ccn3)n2)c1,0.88,27,3,25,1,0
CCCCCn1c(=O)[nH]c2cc(C(=O)N3CCN(Cc4ccc5c(c4)OCO5)CC3)ccc2c1=O,0.016,-3,-2,82*,6,4
COCCCNC(=O)c1c(N)n(-c2ccc(S(N)(=O)=O)cc2)c2nc3ccccc3nc12,-0.11,-3,-2,7,-1,-12
Cc1ccc(C)c(S(=O)(=O)Nc2cc3c4c(c2)CCC(=O)N4CCC3)c1,x,x,-1,x,0,-6
C=CCn1c(NCc2cc(C)ccc2O)nc2ccccc21,0.46,38,2,8,4,1
O=C(CC1S/C(=N/N=C/c2ccco2)NC1=O)Nc1cccc(Cl)c1Cl (stereo not drawn),-0.94,15,-2,94*,1,-15
Cc1cccc(OCCn2c(-c3ccco3)nc3ccccc32)c1,-0.8,22,2,24,2,20
Cc1ccc(Nc2nc(N)c([N+](=O)[O-])c(NCCO)n2)cc1C,0.95,x,5,19,5,7
CCOc1ccc(NC(=O)CC2C(=O)N(c3ccc(OC)cc3)C(=S)N2Cc2ccccn2)cc1 (stereo not drawn),0.047,80*,1,25,1,16
COc1ccc(C(=O)c2oc3ccccc3c2NC(C)=O)cc1,-0.33,-5,-1,27,1,-8
CCN(CC(=O)Nc1ccc(OC)cc1)C(=O)c1ccc2[nH]c3c(c2c1)CC(C)CC3 (stereo not drawn),x,x,-1,x,2,x
COc1ccc(-c2cc3nc(C)n(N)c(=O)c3s2)cc1,1.1,x,-10,102*,-10,-4
CCOC(=O)N1CCC(N2CCCC(C(=O)c3ccccc3OC)C2)CC1 (stereo not drawn),-0.79,80*,-1,14,-1,12
COc1ccc(NCc2nc3ccccc3n2CCOc2ccc(C)cc2)cc1,1.9,91*,1,58,4,39
OCCNCCOc1ccccc1F,0.27,-6,0,2,0,-18
CCCCCCc1cc2cc(S(=O)(=O)c3ccc(C)cc3)c(=O)oc2cc1O,0.0028,-7,-4,86*,3,-16
Cc1ccc(S(=O)(=O)N(CC(=O)N2CCN(c3ccc(F)cc3)CC2)C2CCCCC2)cc1,-0.15,59*,0,28,1,24
OC(CN(c1ccccc1)c1ccccc1)Cn1cnc2ccccc21 (stereo not drawn),0.19,26,-2,92*,0,6
CC(NC(=O)c1ccc(S(=O)(=O)Nc2ccccc2Cl)cc1)c1ccncc1 (stereo not drawn),x,x,-1,x,-2,x
Cn1c(SCCS(=O)(=O)c2ccc(Cl)cc2)nnc1-c1ccccc1,-0.27,100*,-3,19,0,0
CS(=O)(=O)c1ccc(-c2sc3ccccc3c2C(=O)NCCCN2CCOCC2)cc1,x,x,1,x,1,x
Cc1ccc(C(=O)c2coc3c2C(=O)C(=O)c2ccccc2-3)cc1,-0.46,100*,6,-21,8,2
C/C(=N\NC(=O)c1cc(-c2cccc([N+](=O)[O-])c2)n[nH]1)c1ccccc1O,0.68,-9,x,94*,x,61*
Nc1nnc(-c2cc3c(ccc4ccccc43)oc2=O)s1,0.1,81*,x,23,x,x
SMILES,Dynein transport,L major viab,UPR XBP1 act,CHOP inhibitor,UPR CHOP act,T cruzi inh
O=C(Nc1ccc(F)c(Cl)c1)C1CC(=O)n2c(nc3ccccc32)N1 (stereo not drawn),0.083,2,0,76*,-2,-9
Cc1ccc(-n2c(O)c(C=NCc3ccccn3)c3ccccc3c2=O)cc1,-0.19,4,2,2,-3,-7
CCOc1ccc(NC(=O)C(C)Oc2ccc(C#N)cc2)cc1S(=O)(=O)N1CCCC1 (stereo not drawn),x,x,1,x,1,x
CC(=O)c1cccc(NC(=O)/C=C/c2ccc([N+](=O)[O-])s2)c1,-0.19,15,x,74*,x,56*
O=C(O)COc1ccccc1C(Nc1cccnc1)c1cc(Cl)c2cccnc2c1O (stereo not drawn),-0.23,-5,-2,-6,-2,-23
CC(=O)N1c2ccc(S(=O)(=O)N3CCC(C(=O)NCCc4ccc(Cl)cc4)CC3)cc2CC1C (stereo not drawn),x,x,-6,x,4,17
